Laboratory results as given in ChEMBL document CHEMBL1821569, “Synthesis of novel 1,2,5-trisubstituted benzimidazoles as potential antitumor agents” (2011).

Legend:
Assay type in all cases: functional
[1] = tested on: HOP-62; test: Antitumor activity against human HOP62 cells after 48 hrs by SRB assay; conditions: HOP-62, 48 h
In short: (§1)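 NCI 60-cell-line secondary screen. Cells were exposed continuously to drug for 48 h at five concentration levels (100, 10, 1.0, 0.1 and 0.01). Growth was estimated by sulforhodamine B protein staining. GI50 is the concentration giving a 50% reduction in net protein increase versus untreated control cells over the incubation. TGI (total growth inhibition) and LC50 (50% cell kill) were also derived.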

[2] = tested on: MOLT-4; test: Antitumor activity against human MOLT4 cells after 48 hrs by SRB assay; conditions: MOLT-4, 48 h; in short: as §1
[3] = tested on: RPMI-8226; test: Antitumor activity against human RPMI8226 cells after 48 hrs by SRB assay; conditions: RPMI-8226, 48 h; in short: as §1
[4] = tested on: NCI-H522; test: Antitumor activity against human NCI-H522 cells after 48 hrs by SRB assay; conditions: NCI-H522, 48 h; in short: as §1
[5] = tested on: NCI-H460; test: Antitumor activity against human NCI-H460 cells after 48 hrs by SRB assay; conditions: NCI-H460, 48 h; in short: as §1
[6] = tested on: CCRF-CEM; test: Antitumor activity against human CCRF-CEM cells after 48 hrs by SRB assay; in short: as §1
[7] = tested on: K562; test: Antitumor activity against human K562 cells after 48 hrs by SRB assay; conditions: K562, 48 h; in short: as §1
[8] = tested on: HOP-92; test: Antitumor activity against human HOP92 cells after 48 hrs by SRB assay; conditions: HOP-92, 48 h; in short: as §1
[9] = tested on: NCI-H322M; test: Antitumor activity against human NCI-H322M cells after 48 hrs by SRB assay; in short: as §1
[10] = tested on: HCT-116; test: Antitumor activity against human HCT116 cells after 48 hrs by SRB assay; conditions: HCT-116, 48 h; in short: as §1
[11] = tested on: HCT-15; test: Antitumor activity against human HCT15 cells after 48 hrs by SRB assay; conditions: HCT-15, 48 h; in short: as §1
[12] = tested on: SW-620; test: Antitumor activity against human SW620 cells after 48 hrs by SRB assay; conditions: SW-620, 48 h
In short: (§2)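 NCI 60-cell-line secondary screen. Continuous 48 h exposure at five concentration levels. Cell growth estimated by sulforhodamine B protein staining. GI50 taken as the concentration giving 50% reduction in net protein increase relative to untreated control cells over the incubation. TGI (total growth inhibition) and LC50 (50% cell kill) were also derived.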

[13] = tested on: U-251; test: Antitumor activity against human U251 cells after 48 hrs by SRB assay; conditions: U-251, 48 h; in short: as §2
[14] = tested on: SF-268; test: Antitumor activity against human SF268 cells after 48 hrs by SRB assay; conditions: SF-268, 48 h; in short: as §1
[15] = tested on: SNB-75; test: Antitumor activity against human SNB75 cells after 48 hrs by SRB assay; conditions: SNB-75, 48 h; in short: as §1
[16] = tested on: LOX IMVI; test: Antitumor activity against human LOXIMVI cells after 48 hrs by SRB assay; in short: as §1
[17] = tested on: MDA-MB-435; test: Antitumor activity against human MDA-MB-435 cells after 48 hrs by SRB assay; conditions: MDA-MB-435, 48 h; in short: as §1
[18] = tested on: SK-MEL-5; test: Antitumor activity against human SK-MEL-5 cells after 48 hrs by SRB assay; conditions: SK-MEL-5, 48 h; in short: as §1
[19] = tested on: UACC-257; test: Antitumor activity against human UACC257 cells after 48 hrs by SRB assay; conditions: UACC-257, 48 h; in short: as §2
[20] = tested on: SK-MEL-28; test: Antitumor activity against human SK-MEL-28 cells after 48 hrs by SRB assay; conditions: SK-MEL-28, 48 h; in short: as §1
[21] = tested on: OVCAR-4; test: Antitumor activity against human OVCAR4 cells after 48 hrs by SRB assay; conditions: OVCAR-4, 48 h; in short: as §1
[22] = tested on: OVCAR-5; test: Antitumor activity against human OVCAR5 cells after 48 hrs by SRB assay; conditions: OVCAR-5, 48 h; in short: as §1
[23] = tested on: A498; test: Antitumor activity against human A498 cells after 48 hrs by SRB assay; conditions: A498, 48 h; in short: as §1
[24] = tested on: SN12C; test: Antitumor activity against human SN12C cells after 48 hrs by SRB assay; in short: as §1
[25] = tested on: TK-10; test: Antitumor activity against human TK10 cells after 48 hrs by SRB assay; conditions: TK-10, 48 h; in short: as §2
[26] = tested on: UO-31; test: Antitumor activity against human UO31 cells after 48 hrs by SRB assay; conditions: UO-31, 48 h; in short: as §2
[27] = tested on: PC-3; test: Antitumor activity against human PC3 cells after 48 hrs by SRB assay; conditions: PC-3, 48 h; in short: as §1
[28] = tested on: MCF7; test: Antitumor activity against human MCF7 cells after 48 hrs by SRB assay; conditions: MCF7, 48 h; in short: as §1
[29] = tested on: MDA-MB-231; test: Antitumor activity against human MDA-MB-231 cells after 48 hrs by SRB assay; conditions: MDA-MB-231, 48 h; in short: as §1
[30] = tested on: T47D; test: Antitumor activity against human T47D cells after 48 hrs by SRB assay; in short: as §2
[31] = read-out: LC50 (the source's name)

`COC(=O)c1ccc2c(c1)nc(-c1ccc(Cl)cc1)n2-c1cc(C(C)(C)C)[nH]n1` gave a GI50 [1] of 3.41 µM, an LC50 (concentration giving 50% cell kill) [1] of over 100 µM and a TGI [1] of 21 µM. It also gave a GI50 [2] of 5.48 µM, an LC50 (50% net cell kill) [2] of over 100 µM and a TGI [2] of over 100 µM. The GI50 [3] was 3.93 µM, the TGI [3] was 19 µM and the CC50 [3, 31] was over 100 µM. It also gave a GI50 [4] of 3.21 µM, an LC50 (50% cell kill) [4] of over 100 µM and a TGI [4] of 20.3 µM. The GI50 [5] was 2950 nM, the TGI [5] was 8.81 µM and the CC50 [5, 31] was over 100 µM. For the same compound, the GI50 [6] was 4.91 µM, the TGI [6] was over 100 µM and the CC50 [6, 31] was over 100 µM. The GI50 [7] was 4.2 µM, the TGI [7] was over 100 µM and the CC50 [7, 31] was over 100 µM. For the same compound, the GI50 [8] was 1150 nM, the TGI [8] was 8.02 µM and the CC50 [8, 31] was over 100 µM. It also gave a GI50 [9] of 10.4 µM, an LC50 (50% cell kill) [9] of over 100 µM and a TGI [9] of 86.4 µM. For the same compound, the GI50 [10] was 3.47 µM, the LC50 [10] was 563 nM and the TGI [10] was 12.3 µM. It also gave a GI50 [11] of 4.36 µM, an LC50 (50% cell kill) [11] of over 100 µM and a TGI [11] of over 100 µM. The GI50 [12] was 3.24 µM, the TGI [12] was over 100 µM and the CC50 [12, 31] was over 100 µM. It also gave a GI50 [13] of 4.13 µM, a TGI [13] of 22.7 µM and a CC50 [13, 31] of over 100 µM. The GI50 [14] was 3.29 µM, the TGI [14] was 17.8 µM and the CC50 [14, 31] was over 100 µM. For the same compound, the GI50 [15] was 2140 nM, the TGI [15] was 12.6 µM and the CC50 [15, 31] was over 100 µM. The GI50 [16] was 3.7 µM, the TGI [16] was 14.5 µM and the CC50 [16, 31] was 429 nM. For the same compound, the GI50 [17] was 1190 nM, the TGI [17] was 5 µM and the CC50 [17, 31] was 505 nM. The GI50 [18] was 2020 nM, the TGI [18] was 5.1 µM and the CC50 [18, 31] was 186 nM. For the same compound, the GI50 [19] was 4.97 µM, the TGI [19] was 22.9 µM and the CC50 [19, 31] was 967 nM. The GI50 [20] was 3.38 µM, the TGI [20] was 15.5 µM and the CC50 [20, 31] was 552 nM. For the same compound, the GI50 [21] was 3.4 µM, the TGI [21] was over 100 µM and the CC50 [21, 31] was over 100 µM. It also gave a GI50 [22] of 12.9 µM, a TGI [22] of 60.1 µM and a CC50 [22, 31] of over 100 µM. For the same compound, the GI50 [23] was 2260 nM, the TGI [23] was 9.76 µM and the CC50 [23, 31] was 858 nM. The GI50 [24] was 4.34 µM, the TGI [24] was 27.7 µM and the CC50 [24, 31] was over 100 µM. For the same compound, the GI50 [25] was 6.94 µM, the TGI [25] was over 100 µM and the CC50 [25, 31] was over 100 µM. For the same compound, the GI50 [26] was 3.35 µM, the TGI [26] was 44.1 µM and the CC50 [26, 31] was over 100 µM. The GI50 [27] was 2930 nM, the TGI [27] was 15.7 µM and the CC50 [27, 31] was over 100 µM. The GI50 [28] was 2790 nM, the TGI [28] was 12.3 µM and the CC50 [28, 31] was over 100 µM. It also gave a GI50 [29] of 4.62 µM, a TGI [29] of 27 µM and a CC50 [29, 31] of over 100 µM. For the same compound, the GI50 [30] was 3.64 µM, the TGI [30] was over 100 µM and the CC50 [30, 31] was over 100 µM.
